In ChEMBL document CHEMBL4038281, “Competitive protein tyrosine phosphatase 1B (PTP1B) inhibitors, prenylated caged xanthones from Garcinia hanburyi and their inhibitory mechanism” (Bioorg Med Chem, 2017):
pIC50, pKi: −log10 of the molar value.

Key:
[1] = target: T1, Tyrosine-protein phosphatase non-receptor type 1 (Homo sapiens, UniProt P18031); assay: Inhibition of recombinant human PTP1B (1 to 322 residues) expressed in Escherichia coli using pNPP as substrate by Dixon plot analysis
T1 sequence (P18031 whole entry): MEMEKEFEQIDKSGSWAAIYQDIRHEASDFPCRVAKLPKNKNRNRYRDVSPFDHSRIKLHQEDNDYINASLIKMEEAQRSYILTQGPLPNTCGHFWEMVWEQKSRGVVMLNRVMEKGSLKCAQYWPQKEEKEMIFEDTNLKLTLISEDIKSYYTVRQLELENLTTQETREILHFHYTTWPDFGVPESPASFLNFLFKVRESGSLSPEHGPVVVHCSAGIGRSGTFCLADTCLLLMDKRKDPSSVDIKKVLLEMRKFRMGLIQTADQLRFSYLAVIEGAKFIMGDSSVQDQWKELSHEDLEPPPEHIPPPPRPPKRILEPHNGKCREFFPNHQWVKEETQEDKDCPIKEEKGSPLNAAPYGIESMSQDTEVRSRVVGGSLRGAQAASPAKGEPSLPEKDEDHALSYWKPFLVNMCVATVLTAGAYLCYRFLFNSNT
In short: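 Initial velocity with pNPP was recorded over a range of inhibitor concentrations in 25 mM Tris-HCl (pH 7.5) buffer with EDTA, b-mercaptoethanol and DTT at 37 °C, read at 405 nm. Data were fitted by nonlinear regression, and inhibition constants were taken from Dixon plots.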

[2] = target: T1, Tyrosine-protein phosphatase non-receptor type 1; assay: Inhibition of recombinant human PTP1B (1 to 322 residues) expressed in Escherichia coli using pNPP as substrate incubated for 10 mins measured for 30 mins by spectrometric analysis
In short: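 Enzyme (1 mg/mL stock) was mixed with sample in DMSO and 4 mM pNPP stock in 25 mM Tris-HCl pH 7.5, 1 mM EDTA, 2 mM b-mercaptoethanol and 1 mM DTT.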

[3] = target: T1, Tyrosine-protein phosphatase non-receptor type 1; assay: Inhibition of recombinant human PTP1B (1 to 322 residues) expressed in Escherichia coli using pNPP as substrate preincubated for 60 mins followed by substrate addition measured at 30 secs interval for 10 mins by UV-spectrophotmetric method; settings: read-out: Ki(app)
In short: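 Activity was read continuously by UV spectrophotometry for 10 min, giving progress curves of 20 points at 30 s intervals. Fixed substrate and several inhibitor levels were used, and any lag was excluded. vi, vs and Kobs were obtained by fitting the progress curves.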

Row | Compound | pKi [1] | pIC50 [2] | pKi [3]
1 | CO[C@@H]1C2C(=O)c3c(O)c4c(c(CC=C(C)C)c3O[C@@]23[C@H]2C[C@@H]1C(=O)[C@]3(C/C=C(/C)C(=O)O)OC2(C)C)O[C@](C)(CCC=C(C)C)C=C4 (stereo partly specified) | 6.52 | 6.13 | 
2 | CC(C)=CCC/C(C)=C/Cc1c(O)c(CC=C(C)C)c2c(c1O)C(=O)C1=C[C@@H]3C[C@H]4C(C)(C)O[C@@](C/C=C(/C)C(=O)O)(C3=O)[C@@]14O2 [GAMBOGENIC ACID] | 5.92 | 5.46 | 
3 | CC(C)=CCc1c2c(c(O)c3c1O[C@]14C(=C[C@@H]5C[C@H]1C(C)(C)O[C@@]4(CC=C(C)C)C5=O)C3=O)C=CC(C)(C)O2 |  | < 3.70 | 
4 | CO[C@@H]1C2C(=O)c3c(O)c4c(c(CC=C(C)C)c3O[C@@]23[C@H]2C[C@@H]1C(=O)[C@]3(C/C=C(/C)C(=O)O)OC2(C)C)OC(C)(C)C=C4 (stereo partly specified) | 5.76 | 5.35 | 
5 | CC(C)=CCC[C@]1(C)C=Cc2c(O)c3c(c(CC=C(C)C)c2O1)O[C@]12C(=C[C@@H]4C[C@H]1C(C)(C)O[C@@]2(C/C=C(/C)C(=O)O)C4=O)C3=O [GAMBOGIC ACID] | 6.72 | 6.33 | 6.30

More lines, main results first:

Row | pKi [1] | pIC50 [2] | Compound | pKi [3]
6 | 4.53 | 4.15 | CC(C)=CCc1c2c(c(O)c3c1O[C@]14C(=C[C@@H]5C[C@H]1C(C)(C)O[C@@]4(/C=C(/C)CO)C5=O)C3=O)C=CC(C)(C)O2 | 
7 | 5.36 | 4.89 | COC1=C2C(=O)c3c(O)c4c(c(CC=C(C)C)c3O[C@@]23[C@H]2C[C@@H]1C(=O)[C@]3(CC=C(C)C)OC2(C)C)O[C@](C)(CCC=C(C)C)C=C4 | 
8 | 6.41 | 6.03 | CO[C@@H]1C2C(=O)c3c(O)c(C/C=C(\C)CCC=C(C)C)c(O)c(CC=C(C)C)c3O[C@@]23[C@H]2C[C@@H]1C(=O)[C@]3(C/C=C(/C)C(=O)O)OC2(C)C (stereo partly specified) | 
